Active and inactive are the calls of the source.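 The calls were made as follows: active = fold shift at most 0.5 or above 2, or agonist peak response under 75 or over 125 percent; inactive = the rest.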
Target: Metabotropic glutamate receptor 6 (Homo sapiens) (UniProt O15303)
Assay: Human mGluR6 profiling panel, HEK/GIRK cell-based Tl+ flux, fold shift of glutamate response, mGluR5 PAM selectivity (AID 588730)
Settings: HEK/GIRK hmGluR6, thallium flux, glutamate CRC fold shift, at 10 µM; for Emax: measured here: glutamate max response with compound
Summary of the method: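 assay system = HEK/GIRK cells expressing human mGlu6 receptor | probe or stimulus = 11-point glutamate curve in Tl+ buffer | compound dosing = one dose, 10 µM final | detection = thallium flux fluorescence with FluoZin2 dye loading | measure = control EC50 over compound-treated EC50 | benchmarks = vehicle in place of test compound for reference glutamate curve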

Metabotropic glutamate receptor 6 (Homo sapiens), sequence (O15303 whole entry, looked up): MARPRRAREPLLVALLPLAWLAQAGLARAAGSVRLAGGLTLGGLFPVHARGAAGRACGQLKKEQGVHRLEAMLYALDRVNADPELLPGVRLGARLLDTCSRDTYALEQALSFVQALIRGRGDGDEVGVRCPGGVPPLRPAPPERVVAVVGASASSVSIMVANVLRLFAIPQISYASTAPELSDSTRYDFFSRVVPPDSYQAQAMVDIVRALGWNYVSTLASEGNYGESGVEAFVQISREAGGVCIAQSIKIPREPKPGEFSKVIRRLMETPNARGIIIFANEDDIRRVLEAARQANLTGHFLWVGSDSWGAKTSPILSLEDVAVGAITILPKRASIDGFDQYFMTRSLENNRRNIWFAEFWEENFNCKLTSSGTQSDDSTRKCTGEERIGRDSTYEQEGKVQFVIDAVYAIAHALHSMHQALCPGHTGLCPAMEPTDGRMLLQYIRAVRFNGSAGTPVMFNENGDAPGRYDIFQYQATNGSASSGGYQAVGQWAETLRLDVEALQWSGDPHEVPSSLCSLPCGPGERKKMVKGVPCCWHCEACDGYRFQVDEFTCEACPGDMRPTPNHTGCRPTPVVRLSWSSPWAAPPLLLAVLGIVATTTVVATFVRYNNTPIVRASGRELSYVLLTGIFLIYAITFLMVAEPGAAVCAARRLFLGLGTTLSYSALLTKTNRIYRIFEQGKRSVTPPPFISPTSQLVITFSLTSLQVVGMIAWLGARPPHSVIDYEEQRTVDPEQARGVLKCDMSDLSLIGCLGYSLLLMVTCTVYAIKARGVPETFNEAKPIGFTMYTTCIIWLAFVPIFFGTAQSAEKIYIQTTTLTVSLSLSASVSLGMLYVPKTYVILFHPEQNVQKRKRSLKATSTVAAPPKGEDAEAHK

| Structure (SMILES) | fold shift | Emax [%] |
| --- | --- | --- |
| C[C@@H](NC(=O)c1ccc(C#Cc2cccc(F)c2)cn1)C(C)(C)O | 1.04 (inactive) | 93 |
| CC1(NC(=O)c2ccc(C#Cc3cccc(F)c3)cn2)COC1 | 0.98 (inactive) | 90 |

From PubChem BioAssay AID588730 (Vanderbilt Specialized Chemistry Center, 2011)
